The test system of series [1] is L1210. Nature of the series: Antiproliferative activity against lymphoid leukemia L1210 cells after 48 hr exposure. In kind it is functional. To be noted: Mus musculus, L1210, 48 h; read-out: ID50 (the source's name).
Series [2] has as its system Mus musculus. Nature of the series: Increase in life span of mice with lymphocytic leukemia P388 10E6 tumor cell implant (intraperitoneally) at the highest nontoxic dose of 300 mg/kg tested. It is filed as functional. To be noted: P388, ip, route intraperitoneal. In a few lines:
(§1)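 Mice bore P388 lymphocytic leukemia. The value is the increase in life span at the highest nontoxic dose tested, with toxicity judged by weight change.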

Series [3] concerns L1210. Briefly: Concentration that causes a mitotic index (fraction of cells in mitosis divided by total cells) of 0.5 for cultured lymphoid leukemia L1210 cells after exposure of 12 hr. In kind it is functional, Mus musculus. In outline:
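Cultured lymphoid leukemia L1210 cells exposed to agent for 12 h. Mitotic index is the fraction of cells in mitosis over total cells. The value is the agent concentration giving a mitotic index of 0.5.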

Series [4] relates to Mus musculus. Briefly: Compound tested for weight change in mice at a dose of 200 mg/kg; Toxic. To be noted: in vivo. Also on record: dose 200 mg/kg. In kind it is toxicity, organism-based.
In series [5] the test system is Mus musculus. Briefly: Increase in life span of mice with lymphocytic leukemia P388 10E6 tumor cell implant (intraperitoneally) at the highest nontoxic dose of 100 mg/kg tested. In kind it is functional. As to conditions: P388, ip, route intraperitoneal. In a few lines: as §1
The subject of series [6] is Mus musculus. Briefly: Compound tested for weight change in mice at a dose of 400 mg/kg; Toxic. Also noted: dose 400 mg/kg. It is filed as toxicity, organism-based. As to conditions: in vivo.
The subject of series [7] is Mus musculus. Briefly: Increase in life span of mice with lymphocytic leukemia P388 10E6 tumor cell implant (intraperitoneally) at the highest nontoxic dose of 200 mg/kg tested. To be noted: P388, ip, route intraperitoneal. It is filed as functional. In a few lines:
as §1

Series [8] concerns Mus musculus. Briefly: Increase in life span of mice with lymphocytic leukemia P388 10E6 tumor cell implant (intraperitoneally) at the highest nontoxic dose of 75 mg/kg tested. In kind it is functional. As to conditions: P388, ip, route intraperitoneal. In outline: as §1
The test system of series [9] is Mus musculus. Nature of the series: Increase in life span of mice with lymphocytic leukemia P388 10E6 tumor cell implant (intraperitoneally) at the highest nontoxic dose of 150 mg/kg tested. It is filed as functional. As to conditions: P388, ip, route intraperitoneal. In a few lines:
as §1

The term ILS denotes how much longer treated animals lived than controls.

Regarding `CCOC(=O)Nc1cc2oc(=O)c(-c3ccccc3)nc2c(N)n1`, the IC50 in the series on L1210 [1] was found to be 3000 nM. The same molecule yielded an ILS at 300 mg/kg in the series on Mus musculus [2] of 0%.
`CCOC(=O)Nc1cc2c(c(N)n1)N=C(c1ccc(OC)cc1)CS2`: the IC50 in the series with L1210 [1] stood at 340 nM. This molecule also came in with an ILS at 300 mg/kg in the series with Mus musculus [2] of 3%. Further, the MI0.5 in the series on L1210 [3] worked out at 4.9 µM.
Turning to `CCOC(=O)Nc1cc2c(c(N)n1)N=C(c1ccc(Cl)cc1)CO2`, in the series on L1210 [1], the IC50 was > 3000 nM. In addition, in the series on Mus musculus [2], the ILS at 300 mg/kg was found to be 0%.
With `CCOC(=O)Nc1cc2c(c(N)n1)N=C(c1ccc3ccccc3c1)CS2`, the IC50 in the series on L1210 [1] came out at 580 nM. In the series with Mus musculus [2], this molecule showed an increase in life span (ILS) at 300 mg/kg of 5%. In addition, in the series on L1210 [3], the MI0.5 came out at 3 µM.
For `CCOC(=O)Nc1cc2c(c(/N=C/N(C)C)n1)N=C(c1ccccc1)CO2`, in the series with Mus musculus [4], the Toxicity result is “Toxic”. Also, in the series with L1210 [1], the IC50 was found to be 310 nM. The molecule also yielded an MI0.5 in the series on L1210 [3] of 0.78 µM. In the series on Mus musculus [5], this molecule returned an ILS at 100 mg/kg of 1%.
On to `CCOC(=O)Nc1cc2c(c(N)n1)N=C(c1ccc([N+](=O)[O-])cc1)CO2`, for which the IC50 with L1210 [1] was > 3000 nM. The ILS at 300 mg/kg in the series with Mus musculus [2] came out at 0%.
On to `CCOC(=O)Nc1cc2c(c(N)n1)N=C(c1ccccc1)CO2`, for which the IC50 in the series on L1210 [1] is 225 nM. The Toxicity entry with Mus musculus [6] is recorded as “Toxic”. This molecule returned an increase in life span (ILS) at 200 mg/kg in the series with Mus musculus [7] of 80%. This molecule also had an MI0.5 with L1210 [3] of 0.56 µM. For the same molecule, in the series with Mus musculus [5], the ILS at 100 mg/kg is 44%.
Take `CCOC(=O)Nc1cc2c(c(N)n1)N=C(c1cccc(OC)c1)CS2`: the IC50 in the series with L1210 [1] was determined as 530 nM. Also, the ILS at 75 mg/kg in the series on Mus musculus [8] stood at 3%. In the series with L1210 [3], this molecule came in with an MI0.5 of 2 µM.
Turning to `CCOC(=O)Nc1cc2c(c(N)n1)N=C(c1ccccc1)C(C)O2` (stereo not given), the IC50 with L1210 [1] was found to be 110 nM. Besides, in the series on L1210 [3], the MI0.5 was 0.49 µM. The molecule also yielded an ILS at 100 mg/kg in the series with Mus musculus [5] of 49%.
Regarding `CCOC(=O)Nc1cc2c(c(NC(=O)CBr)n1)N=C(c1ccccc1)CO2`, the IC50 in the series on L1210 [1] was 2200 nM. The same molecule gave an MI0.5 in the series with L1210 [3] of 11 µM.
In the case of `CCOC(=O)Nc1cc2c(c(N)n1)N=C(c1ccccc1)C(C)S2` (stereo not given), in the series on L1210 [1], the IC50 is 1600 nM. Moreover, the MI0.5 with L1210 [3] was found to be 9.6 µM. Moreover, the ILS at 150 mg/kg in the series with Mus musculus [9] was 10%.
Regarding `CCOC(=O)Nc1cc2c(c(N)n1)N=C(c1ccccc1)CS2`, in the series on L1210 [1], the IC50 was found to be 6100 nM. The same molecule gave an increase in life span (ILS) at 300 mg/kg in the series on Mus musculus [2] of 0%. In addition, the MI0.5 with L1210 [3] is >10 µM.
As to `CCOC(=O)Nc1cc2c(c(N)n1)N=C(c1cc(OC)cc(OC)c1)C(C)O2` (stereo not given), in the series with L1210 [1], the IC50 is 1250 nM. The molecule further showed an MI0.5 in the series on L1210 [3] of 2.9 µM.
Take `CCOC(=O)Nc1cc2c(c(N)n1)N=C(c1ccccc1)C(c1ccccc1)O2` (stereo not given): the IC50 in the series with L1210 [1] was 880 nM. The same molecule yielded an ILS at 200 mg/kg in the series on Mus musculus [7] of 2%. In the series with L1210 [3], this molecule came in with an MI0.5 of 3 µM.
Turning to `CCOC(=O)Nc1cc2c(c(N)n1)N=C(c1cccc(OC)c1)CO2`, the IC50 in the series with L1210 [1] was 52 nM. The same molecule registered an MI0.5 in the series with L1210 [3] of 0.1 µM.
On to `CCOC(=O)Nc1cc2c(c(N)n1)N=C(c1ccccc1)C(C)(C)S2`, for which the IC50 in the series on L1210 [1] is > 10000 nM.
With `CCOC(=O)Nc1cc2c(c(N)n1)N=C(c1cc(OC)c(OC)c(OC)c1)CO2`, the IC50 in the series with L1210 [1] is > 3000 nM. The ILS at 300 mg/kg in the series with Mus musculus [2] was found to be 0%.

(Values after ChEMBL document CHEMBL1122394, “Synthesis of potential anticancer agents. Pyrido[4,3-b][1,4]oxazines and pyrido[4,3-b][1,4]thiazines” (J Med Chem, 1983).)
